Experimental findings from ChEMBL document CHEMBL2203197, “Design and synthesis of 2-aminothiazole based antimicrobials targeting MRSA” (2012) are described below.

In brackets after ≈: the same amount, converted by molar mass.

Common to all, as to format: functional
The subject of one assay is Escherichia coli. In words: Antibacterial activity against Escherichia coli C600 N/puc19 after 24 hrs by CLSI broth microdilution method. The conditions noted are these: C600 N/puc19, 24 h. The procedure, abridged:
(§1)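 Broth microdilution per CLSI in cation-adjusted Mueller–Hinton broth. MIC was taken as the lowest concentration inhibiting visible growth (turbidity).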

Assay [1] has as its system Staphylococcus aureus. In words: Antibacterial activity against methicillin-resistant Staphylococcus aureus RN8175 after 24 hrs by CLSI broth microdilution method. The conditions noted are these: RN8175, 24 h. In a few lines: (§2)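 Broth microdilution per CLSI in cation-adjusted Mueller–Hinton broth. Plates were incubated 24 h at 37 °C. MIC was taken as the lowest concentration that inhibited growth, judged by turbidity.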
A general note: In broth dilution the organism is exposed to a series of concentrations in liquid medium.

The test system of assay [2] is Staphylococcus aureus. In words: Antibacterial activity against methicillin-resistant Staphylococcus aureus USA-300 after 24 hrs by CLSI broth microdilution method. The conditions noted are these: USA-300, 24 h. In a few lines:
as §2

Assay [3] deals with Staphylococcus aureus. In words: Antibacterial activity against methicillin-resistant Staphylococcus aureus UAMS-1 after 24 hrs by CLSI broth microdilution method. The conditions noted are these: UAMS-1, 24 h. In a few lines:
as §2

Another assay concerns Acinetobacter baumannii. In words: Antibacterial activity against Acinetobacter baumannii UNMC 8872 after 24 hrs by CLSI broth microdilution method. The conditions noted are these: UNMC 8872, 24 h. The procedure, abridged:
as §1

In general, MIC refers to the lowest concentration found to suppress growth. A lower MIC goes with inhibition by little substance.

Turning to `Nc1nc(-c2ccc3ccccc3c2)cs1`, the MIC with Escherichia coli is more than 256 µg/mL; with Staphylococcus aureus [1], more than 256 µg/mL; in the assay on Staphylococcus aureus [2], more than 256 µg/mL; in the assay on Staphylococcus aureus [3] it was 256 µg/mL (≈ 1130 µM).
Consider `COc1ccc(-c2csc(N)n2)cc1`, for which the MIC against Escherichia coli, in the assay with Staphylococcus aureus [1] and against Staphylococcus aureus [2] was more than 256 µg/mL each time.
On to `Nc1nc(-c2cc3ccccc3o2)cs1`, for which the minimum inhibitory concentration (MIC) against Escherichia coli was more than 256 µg/mL; with Staphylococcus aureus [1], more than 256 µg/mL; in the assay with Staphylococcus aureus [2], more than 256 µg/mL; in the assay on Staphylococcus aureus [3], 256 µg/mL (≈ 1180 µM).
`O=S(=O)(Nc1nc(-c2ccccc2Br)cs1)c1ccccc1`: the minimum inhibitory concentration (MIC) against Escherichia coli was more than 256 µg/mL; against Staphylococcus aureus [1], 32 µg/mL (≈ 81 µM); with Staphylococcus aureus [2], 128 µg/mL (≈ 324 µM).
For the compound `Nc1nc(-c2cccc(-c3cccc(C(=O)O)c3)c2)cs1`, the minimum inhibitory concentration (MIC) in the assay with Acinetobacter baumannii, in the assay on Escherichia coli, with Staphylococcus aureus [1] and in the assay on Staphylococcus aureus [2] was more than 256 µg/mL throughout.
Turning to `Nc1nc(-c2cccc(-c3ccc(C(=O)O)cc3)c2)cs1`, the minimum inhibitory concentration (MIC) in the assay with Acinetobacter baumannii, with Escherichia coli, with Staphylococcus aureus [1] and against Staphylococcus aureus [2] was more than 256 µg/mL each time.
With `COC(=O)c1ccccc1-c1cccc(-c2csc(N)n2)c1`, the MIC with Escherichia coli, with Staphylococcus aureus [1], against Staphylococcus aureus [2] and with Staphylococcus aureus [3] was more than 256 µg/mL in each case.
In the case of `CCOC(=O)COc1cccc(-c2cccc(-c3csc(N)n3)c2)c1`, the minimal inhibitory concentration (MIC) against Escherichia coli, in the assay with Staphylococcus aureus [1] and in the assay on Staphylococcus aureus [2] was more than 256 µg/mL each time.
Regarding `CCOC(=O)COc1ccc(-c2cccc(-c3csc(N)n3)c2)cc1`, the MIC against Escherichia coli was more than 256 µg/mL; in the assay on Staphylococcus aureus [1] it was 256 µg/mL (≈ 722 µM); in the assay on Staphylococcus aureus [2], more than 256 µg/mL.
On to `CCOC(=O)CCc1ccc(-c2cccc(-c3csc(N)n3)c2)cc1`, for which the MIC against Escherichia coli was more than 256 µg/mL; against Staphylococcus aureus [1], 256 µg/mL (≈ 726 µM); in the assay on Staphylococcus aureus [2], more than 256 µg/mL.
Take `Nc1nc(-c2cccc(-c3cccc(OC(F)(F)F)c3)c2)cs1`: the figures for the MIC with Escherichia coli, with Staphylococcus aureus [1] and with Staphylococcus aureus [2] were more than 256 µg/mL, 4 µg/mL (≈ 11.9 µM) and 8 µg/mL (≈ 23.8 µM), respectively.
As for `O=S(=O)(Nc1nc(-c2ccc(Br)cc2)cs1)c1ccccc1`, the MIC against Acinetobacter baumannii is more than 256 µg/mL; against Escherichia coli it was more than 256 µg/mL; with Staphylococcus aureus [1], 16 µg/mL (≈ 40.5 µM); in the assay with Staphylococcus aureus [2] it was 64 µg/mL (≈ 162 µM).
Turning to `CCOC(=O)c1cccc(-c2cccc(-c3csc(N)n3)c2)c1`, the minimal inhibitory concentration (MIC) in the assay on Acinetobacter baumannii, against Escherichia coli, with Staphylococcus aureus [1] and against Staphylococcus aureus [2] was more than 256 µg/mL in each case.
Regarding `Nc1nc(-c2ccc(-c3cccc(OC(F)(F)F)c3)cc2)cs1`, the results for the minimum inhibitory concentration (MIC) with Escherichia coli, in the assay with Staphylococcus aureus [1] and against Staphylococcus aureus [2] were more than 256 µg/mL, 2 µg/mL (≈ 5.95 µM) and more than 256 µg/mL, respectively.
With `CCOC(=O)c1cccc(-c2ccccc2-c2csc(N)n2)c1`, the MIC in the assay on Acinetobacter baumannii is more than 256 µg/mL; in the assay with Escherichia coli, more than 256 µg/mL; against Staphylococcus aureus [1], 32 µg/mL (≈ 98.6 µM); against Staphylococcus aureus [2], 256 µg/mL (≈ 789 µM).
`Nc1nc(-c2ccccc2-c2cccc(OC(F)(F)F)c2)cs1`: the minimal inhibitory concentration (MIC) is more than 256 µg/mL with Escherichia coli, 16 µg/mL (≈ 47.6 µM) in the assay on Staphylococcus aureus [1] and 16 µg/mL (≈ 47.6 µM) against Staphylococcus aureus [2].
Consider `CC(=O)OCC1=C(C(=O)O)N2C(=O)[C@@H](NC(=O)c3cccc(-c4csc(N)n4)c3)C2SC1` (stereo not given in full), for which the MIC is more than 256 µg/mL in the assay on Escherichia coli, 16 µg/mL (≈ 33.7 µM) with Staphylococcus aureus [1], 256 µg/mL (≈ 539 µM) against Staphylococcus aureus [2] and 256 µg/mL (≈ 539 µM) in the assay on Staphylococcus aureus [3].
In the case of `O=S(=O)(Nc1nc2c(s1)CCCC2)c1cccc(C(F)(F)F)c1`, the MIC in the assay with Escherichia coli, in the assay on Staphylococcus aureus [1], in the assay with Staphylococcus aureus [2] and in the assay on Staphylococcus aureus [3] was more than 256 µg/mL each time.
Consider `CCOC(=O)c1cccc(-c2ccc3sc(N)nc3c2)c1`, for which the MIC in the assay on Escherichia coli, in the assay on Staphylococcus aureus [1], against Staphylococcus aureus [2] and against Staphylococcus aureus [3] was more than 256 µg/mL each time.
Turning to `Nc1nc2cc(-c3cccc(OC(F)(F)F)c3)ccc2s1`, the figures for the minimum inhibitory concentration (MIC) against Escherichia coli, with Staphylococcus aureus [1] and with Staphylococcus aureus [2] were more than 256 µg/mL, 8 µg/mL (≈ 25.8 µM) and 8 µg/mL (≈ 25.8 µM), respectively.
Turning to `Nc1nc2ccc(-c3cccc(OC(F)(F)F)c3)cc2s1`, the minimal inhibitory concentration (MIC) was more than 256 µg/mL against Escherichia coli, 8 µg/mL (≈ 25.8 µM) against Staphylococcus aureus [1] and 16 µg/mL (≈ 51.6 µM) with Staphylococcus aureus [2].
As for `Nc1nc(-c2ccc(OC(F)(F)F)cc2)cs1`, the minimum inhibitory concentration (MIC) was more than 256 µg/mL in the assay with Escherichia coli, 64 µg/mL (≈ 246 µM) with Staphylococcus aureus [1] and 64 µg/mL (≈ 246 µM) in the assay on Staphylococcus aureus [2].
On to `Nc1nc(-c2ccc(N3CCOCC3)cc2)cs1`, for which the minimum inhibitory concentration (MIC) against Escherichia coli is more than 256 µg/mL; with Staphylococcus aureus [1] it was 256 µg/mL (≈ 980 µM); with Staphylococcus aureus [2], more than 256 µg/mL; in the assay on Staphylococcus aureus [3] it was 128 µg/mL (≈ 490 µM).
Turning to `Fc1cccc(Nc2nc(-c3ccc(N4CCOCC4)cc3)cs2)c1`, the MIC was more than 256 µg/mL with Escherichia coli, more than 256 µg/mL with Staphylococcus aureus [1], more than 256 µg/mL against Staphylococcus aureus [2] and 256 µg/mL (≈ 720 µM) in the assay with Staphylococcus aureus [3].
Regarding `Nc1nc(-c2ccc(N3CCCC3)cc2)cs1`, the MIC with Escherichia coli is more than 256 µg/mL; with Staphylococcus aureus [1], more than 256 µg/mL; in the assay with Staphylococcus aureus [2], more than 256 µg/mL; against Staphylococcus aureus [3], 256 µg/mL (≈ 1040 µM).
As to `Fc1cccc(Nc2nc(-c3ccc(N4CCCC4)cc3)cs2)c1`, the minimum inhibitory concentration (MIC) against Escherichia coli was more than 256 µg/mL; in the assay with Staphylococcus aureus [1] it was more than 256 µg/mL; against Staphylococcus aureus [2], more than 256 µg/mL; in the assay on Staphylococcus aureus [3], 2 µg/mL (≈ 5.89 µM).
As to `Fc1cccc(Nc2nc(-c3cccc(Br)c3)cs2)c1`, the minimum inhibitory concentration (MIC) in the assay on Escherichia coli was more than 256 µg/mL; with Staphylococcus aureus [1] it was 4 µg/mL (≈ 11.5 µM); in the assay on Staphylococcus aureus [2], 4 µg/mL (≈ 11.5 µM); against Staphylococcus aureus [3], 2 µg/mL (≈ 5.73 µM).
With `O=S(=O)(Nc1nc(C23CC4CC(CC(C4)C2)C3)cs1)c1cccc(C(F)(F)F)c1`, the MIC is more than 256 µg/mL against Escherichia coli, more than 256 µg/mL in the assay with Staphylococcus aureus [1], more than 256 µg/mL in the assay on Staphylococcus aureus [2] and 128 µg/mL (≈ 289 µM) in the assay with Staphylococcus aureus [3].
As for `O=S(=O)(Nc1nc(-c2ccccc2F)cs1)c1ccccc1`, the MIC in the assay on Escherichia coli was more than 256 µg/mL; against Staphylococcus aureus [1] it was 32 µg/mL (≈ 95.7 µM); in the assay with Staphylococcus aureus [2], 128 µg/mL (≈ 383 µM).
In the same order, the values of `COC(=O)c1cccc(-c2csc(N)n2)c1` are more than 256 µg/mL, more than 256 µg/mL and more than 256 µg/mL.
In the same order, the values of `COC(=O)c1ccc(-c2csc(N)n2)cc1` are more than 256 µg/mL, 128 µg/mL (≈ 546 µM) and more than 256 µg/mL.
For the compound `CO/N=C(\C(=O)N[C@@H]1C(=O)N2C(C(=O)O)=C(CSc3nc(=O)c(O)nn3C)CS[C@H]12)c1csc(N)n1` [CEFTRIAXONE], the minimum inhibitory concentration (MIC) came to 8 µg/mL (≈ 14.4 µM) against Acinetobacter baumannii; 2 µg/mL (≈ 3.61 µM) against Escherichia coli; 16 µg/mL (≈ 28.9 µM) against Staphylococcus aureus [1]; 128 µg/mL (≈ 231 µM) against Staphylococcus aureus [2]; 8 µg/mL (≈ 14.4 µM) in the assay on Staphylococcus aureus [3].
